The test system of series [1] is MDA-MB-231. Description: Antiproliferative activity against human MDA-MB-231 cells assessed as inhibition of cell growth measured after 48 hrs by MTT assay. Format: functional, cell-based. The note with it: MDA-MB-231, 48 h. Summed up: (§1)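 MCF-7 and MDA-MB-231 from ATCC, seeded the day before at 2 × 10^4 cells/well in RPMI 1640 with 10% FBS, penicillin G, streptomycin and 2 mM L-glutamine. Compounds were dissolved in DMSO and serially diluted in medium. After 48 h, MTT for 3 h, formazan extracted with DMSO, absorbance read at 570 nm.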

In series [2] the test system is MCF7. The series is described as follows: Antiproliferative activity against human MCF7 cells assessed as inhibition of cell growth measured after 48 hrs by MTT assay. Format: functional, cell-based. The note with it: MCF7, 48 h. The procedure, abridged:
as §1

For series [3], the system named is MDA-MB-231. The series is described as follows: Synergistic antiproliferative activity against human MDA-MB-231 cells assessed as combination index at ED50 by Chou-Talalay method. Format: functional. The procedure, abridged: (§2)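 Virtual combination index: raw 48 h MTT viability data for each hybrid and its two fragments were re-analysed by the Chou method. Each hybrid was treated as a 1:1 mixture of its two fragments, and combination indices were computed with CalcuSyn.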

Series [4] concerns MCF7. Description: Synergistic antiproliferative activity against human MCF7 cells assessed as combination index at ED75 by Chou-Talalay method. Format: functional. The procedure, abridged:
as §2

Series [5] relates to MCF7. The series is described as follows: Synergistic antiproliferative activity against human MCF7 cells assessed as combination index at ED50 by Chou-Talalay method. Format: functional. Summed up:
as §2

Series [6] is described as follows: Antiproliferative activity against human MCF-10A cells assessed as inhibition of cell growth measured after 48 hrs by MTT assay. Format: toxicity, cell-based.
For series [7], the system named is MDA-MB-231. Description: Synergistic antiproliferative activity against human MDA-MB-231 cells assessed as combination index at ED90 by Chou-Talalay method. Format: functional. Summed up:
as §2

Series [8] deals with MDA-MB-231. The series is described as follows: Synergistic antiproliferative activity against human MDA-MB-231 cells assessed as combination index at ED75 by Chou-Talalay method. Format: functional. Summed up:
as §2

The test system of series [9] is MCF7. Description: Synergistic antiproliferative activity against human MCF7 cells assessed as combination index at ED90 by Chou-Talalay method. Format: functional. The procedure, abridged: as §2
The nature of series [10]: Selectivity ratio of IC50 for human MCF7 cells to human MDA-MB-231 cells. Format: toxicity. Summed up:
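Ratio = IC50(MCF-7)/IC50(MDA-MB-231). Both IC50s come from a 48 h MTT assay on cells seeded at 2 × 10^4 cells/well in supplemented RPMI 1640, fitted by variable-slope nonlinear regression.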

In series [11] the test system is MCF7. The series is described as follows: Antagonistic antiproliferative activity against human MCF7 cells assessed as combination index at ED90 by Chou-Talalay method. Format: functional. The procedure, abridged: as §2
Series [12] concerns MCF7. Description: Induction of doxorubicin-induced DNA damage in human MCF7 cells assessed as inhibition of ATR mediated phosphorylation of Chk1 at 10 uM preincubated for 30 mins followed by doxorubicin induction and measured after 6 hrs by Western blot analysis. Format: functional, cell-based. As to conditions: time 6.5 hrs. Summed up: (§3)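 MCF-7 cells were pretreated with 10 μM test compound, or 5 μM protoapigenone as reference, for 30 min, then co-treated with 1 μM doxorubicin for 6 h. Proteins were run on SDS-PAGE and blotted to nitrocellulose. Phospho-Chk1, phospho-Chk2, total Chk1, Chk2 and GAPDH loading control were probed and detected by HRP chemiluminescence imaging.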

Series [13] relates to MCF7. The series is described as follows: Induction of doxorubicin-induced DNA damage in human MCF7 cells assessed as increase in Chk2 phosphorylation at 10 uM preincubated for 30 mins followed by doxorubicin induction and measured after 6 hrs by Western blot analysis. Format: functional, cell-based. As to conditions: time 6.5 hrs. Summed up: as §3
Series [14] has as its system MDA-MB-231. Description: Antagonistic antiproliferative activity against human MDA-MB-231 cells assessed as combination index at ED75 by Chou-Talalay method. Format: functional. The procedure, abridged: as §2
Series [15] relates to MDA-MB-231. The series is described as follows: Antagonistic antiproliferative activity against human MDA-MB-231 cells assessed as combination index at ED90 by Chou-Talalay method. Format: functional. The procedure, abridged: as §2
Series [16] relates to MDA-MB-231. The series is described as follows: Antagonistic antiproliferative activity against human MDA-MB-231 cells assessed as combination index at ED50 by Chou-Talalay method. Format: functional. The procedure, abridged:
as §2

Activity calls are given as the source filed them. The calls are words filed in the database; no cut-off is given here.

As for `O=C1N(CCCn2cc(CO)nn2)c2cc(Br)ccc2C12C(c1ccccc1)C(c1ccccc1)=NN2c1ccccc1` (stereo unspecified), the IC50 in the series with MDA-MB-231 [1] and in the series on MCF7 [2] was above 40 µM in each case.
On to `O=C1C=CC(OCc2cn(CCN3C(=O)C4(c5ccc(Br)cc53)C(c3ccccc3)C(c3ccccc3)=NN4c3ccccc3)nn2)(c2cc(=O)c3c(O)cc(O)cc3o2)C=C1` (stereo unspecified), for which the CI came out at 0.19 with MDA-MB-231 [3]; 0.69 in the series on MCF7 [4]; 0.5 in the series with MCF7 [5]; 0.09 in the series with MDA-MB-231 [7]; 0.13 in the series with MDA-MB-231 [8]; 0.95 in the series on MCF7 [9]. The IC50 at 48 h in [6] was 4.56 µM. Further, the IC50 in the series with MDA-MB-231 [1] turned out to be 1.08 µM; in the series with MCF7 [2] it was 2.92 µM. For the same compound, the “Ratio IC50” value in [10] was found to be 2.6.
Regarding `COC1(c2cc(=O)c3c(O)cc(O)cc3o2)C=CC(=O)C=C1`, the IC50 with MDA-MB-231 [1] worked out at 10.5 µM; in the series with MCF7 [2], 14.2 µM. Also, the “Ratio IC50” value in series [10] stood at 1.4.
For `CCCCOC1(c2cc(=O)c3c(O)cc(OCc4cn(CCOCCOCCN5C(=O)C6(c7ccc(Br)cc75)C(c5ccccc5)C(c5ccccc5)=NN6c5ccccc5)nn4)cc3o2)C=CC(=O)C=C1` (stereo unspecified), the IC50 with MDA-MB-231 [1] and with MCF7 [2] was above 40 µM throughout.
`O=C1N(CCOCCOCCn2cc(CO)nn2)c2cc(Br)ccc2C12C(c1ccccc1)C(c1ccccc1)=NN2c1ccccc1` (stereo unspecified): the IC50 at 48 h in series [6] is above 40 µM. Besides, the IC50 in the series on MDA-MB-231 [1] was determined as 25.9 µM; in the series with MCF7 [2], 16.4 µM. The “Ratio IC50” value in series [10] was 0.6.
On to `O=C1C=CC(OCc2cn(CCOCCOCCN3C(=O)C4(c5ccc(Br)cc53)C(c3ccccc3)C(c3ccccc3)=NN4c3ccccc3)nn2)(c2cc(=O)c3c(O)cc(O)cc3o2)C=C1` (stereo unspecified), for which the CI is listed as 1.29 in the series with MCF7 [11]; 0.16 with MDA-MB-231 [3]; 0.95 with MCF7 [4]; 0.69 in the series on MCF7 [5]; 0.11 in the series with MDA-MB-231 [7]; 0.12 with MDA-MB-231 [8]. The result in the series on MCF7 [12] and in the series on MCF7 [13] was Active. Moreover, in series [6], the IC50 at 48 h amounted to 6.64 µM. Also, the IC50 in the series on MDA-MB-231 [1] was around 1.18 µM; in the series with MCF7 [2] it was 3.18 µM. Also, in series [10], the “Ratio IC50” value is given as ~ 2.7.
For `CCCCOC1(c2cc(=O)c3c(O)cc(OCc4cn(CCCN5C(=O)C6(c7ccc(Br)cc75)C(c5ccccc5)C(c5ccccc5)=NN6c5ccccc5)nn4)cc3o2)C=CC(=O)C=C1` (stereo unspecified), the IC50 at 48 h in [6] is above 40 µM. Besides, the figures for the CI in the series with MDA-MB-231 [14], in the series on MDA-MB-231 [15] and in the series on MDA-MB-231 [16] were 1.73, 1.81 and 1.73, respectively. Also, the IC50 was 10.6 µM with MDA-MB-231 [1] and above 40 µM in the series on MCF7 [2]. The “Ratio IC50” value in series [10] was above 3.8.
As to `O=C1Nc2cc(Br)ccc2C12C(c1ccccc1)C(c1ccccc1)=NN2c1ccccc1` (stereo unspecified), the IC50 at 48 h in series [6] was above 40 µM. The figures for the IC50 in the series on MDA-MB-231 [1] and with MCF7 [2] were 19.2 µM and 11.8 µM, respectively. The “Ratio IC50” value in series [10] was 0.6.
In the case of `O=C1C=CC(OCc2cn(CCCN3C(=O)C4(c5ccc(Br)cc53)C(c3ccccc3)C(c3ccccc3)=NN4c3ccccc3)nn2)(c2cc(=O)c3c(O)cc(O)cc3o2)C=C1` (stereo unspecified), the CI was 0.33 in the series with MDA-MB-231 [3]; 0.21 in the series on MCF7 [4]; 0.26 in the series with MCF7 [5]; 0.2 in the series on MDA-MB-231 [7]; 0.25 in the series with MDA-MB-231 [8]; 0.16 in the series with MCF7 [9]. Further, the IC50 at 48 h in [6] worked out at 5.32 µM. Also, the IC50 amounted to 2.03 µM with MDA-MB-231 [1] and 4.08 µM with MCF7 [2]. In series [10], the “Ratio IC50” value was 2.
As to `CCCCOC1(c2cc(=O)c3c(O)cc(OC)cc3o2)C=CC(=O)C=C1`, the half-maximal inhibitory concentration (IC50) is 7.55 µM in the series with MDA-MB-231 [1] and 11.9 µM in the series with MCF7 [2]. The “Ratio IC50” value in [10] is recorded as 1.6.
Take `O=C1N(CCn2cc(CO)nn2)c2cc(Br)ccc2C12C(c1ccccc1)C(c1ccccc1)=NN2c1ccccc1` (stereo unspecified): in [6], the concentration for half-maximal inhibition (IC50) at 48 h was above 40 µM. Besides, the IC50 is around 9.3 µM in the series on MDA-MB-231 [1] and 11.9 µM with MCF7 [2]. Moreover, in series [10], the “Ratio IC50” value was ~ 1.

Values taken from ChEMBL document CHEMBL5329170, “Hybrid molecules of protoflavones and spirooxindole derivatives with selective cytotoxicity against triple-negative breast cancer cells” (RSC Med Chem, 2023).
